Assay results published in ChEMBL document CHEMBL1142087 (Antimicrob Agents Chemother, 2007).
Activity calls are given as the source filed them. No cut-off for these calls is given here.

What was measured:
[1] = test system: Influenza A virus; assay: Inhibition of influenza A virus (A/duck/Minnesota/1525/1981 (H5N1)) replication in MDCK cells by virus yield reduction assay; assay type: functional
[2] = test system: Mus musculus; assay: Effect on survival of BALB/c mouse infected with influenza A virus (A/duck/Minnesota/1525/1981 (H5N1)) at 300 mg/kg/day, po once daily for 5 days administered 1 hr after infection relative to carboxymethyl cellulose; assay type: functional, organism-based
[3] = test system: Mus musculus; assay: Effect on survival of BALB/c mouse infected with influenza A virus (A/duck/Minnesota/1525/1981 (H5N1)) at 100 mg/kg/day, po once daily for 5 days administered 1 hr after infection relative to carboxymethyl cellulose; assay type: functional, organism-based
[4] = test system: Mus musculus; assay: Effect on survival of BALB/c mouse infected with influenza A virus (A/duck/Minnesota/1525/1981 (H5N1)) at 3 mg/kg/day, po once daily for 5 days administered 1 hr after infection relative to carboxymethyl cellulose; assay type: functional, organism-based
[5] = test system: Mus musculus; assay: Lowering of arterial oxygen saturation decline in BALB/c mouse infected with influenza A virus (A/duck/Minnesota/1525/1981 (H5N1)) at 100 mg/kg/day, po once daily for 5 days administered 1 hr after infection measured on day 11 relative to carboxymethyl cellulose; assay type: functional
[6] = test system: Mus musculus; assay: Lowering of arterial oxygen saturation decline in BALB/c mouse infected with influenza A virus (A/duck/Minnesota/1525/1981 (H5N1)) at 30 mg/kg/day, po once daily for 5 days administered 1 hr after infection measured on day 11 relative to carboxymethyl cellulose; assay type: functional
[7] = test system: Mus musculus; assay: Lowering of arterial oxygen saturation decline in BALB/c mouse infected with influenza A virus (A/duck/Minnesota/1525/1981 (H5N1)) at 10 mg/kg/day, po once daily for 5 days administered 1 hr after infection measured on day 11 relative to carboxymethyl cellulose; assay type: functional
[8] = test system: Mus musculus; assay: Effect on survival of BALB/c mouse infected with influenza A virus (A/duck/Minnesota/1525/1981 (H5N1)) at 33 mg/kg/day, po qid for 5 days administered 1 hr after infection relative to carboxymethyl cellulose; assay type: functional, organism-based
[9] = test system: Mus musculus; assay: Effect on survival of BALB/c mouse infected with influenza A virus (A/duck/Minnesota/1525/1981 (H5N1)) at 300 mg/kg/day, po qid for 5 days administered 84 hrs after infection relative to carboxymethyl cellulose; assay type: functional, organism-based
[10] = test system: Mus musculus; assay: Inhibition of increase in lung weight of BALB/c mouse infected with influenza A virus (A/duck/Minnesota/1525/1981 (H5N1)) at 100 mg/kg/day, po qid for 5 days administered 1 hr after infection measured on day 6 relative to carboxymethyl cellulose; assay type: functional
[11] = test system: Mus musculus; assay: Lowering of Arterial oxygen saturation decline in BALB/c mouse infected with influenza A virus (A/duck/Minnesota/1525/1981 (H5N1)) at 300 mg/kg/day, po qid for 5 days administered 1 hr after infection measured on day 11 relative to carboxymethyl cellulose; assay type: functional
Procedure, shortened: (§1)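 Arterial oxygen saturation was measured by pulse oximeter, with the ear probe placed on the thigh and read after 30 s stabilization. Values were taken on day 11, 10 mice per group. Mice dead from infection were assigned 75%. Means were compared with CMC controls by t test.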

[12] = test system: Mus musculus; assay: Lowering of Arterial oxygen saturation decline in BALB/c mouse infected with influenza A virus (A/duck/Minnesota/1525/1981 (H5N1)) at 33 mg/kg/day, po qid for 5 days administered 1 hr after infection measured on day 11 relative to carboxymethyl cellulose; assay type: functional
[13] = test system: Mus musculus; assay: Effect on survival in BALB/c mouse infected with influenza A virus (A/duck/Minnesota/1525/1981 (H5N1)) at 600 mg/kg/day, po administered 4 hrs after infection relative to carboxymethyl cellulose; assay type: functional, organism-based
[14] = test system: Mus musculus; assay: Effect on survival in BALB/c mouse infected with influenza A virus (A/duck/Minnesota/1525/1981 (H5N1)) at 600 mg/kg/day, po administered 60 hrs after infection relative to carboxymethyl cellulose; assay type: functional, organism-based
[15] = test system: Mus musculus; assay: Effect on survival of BALB/c mouse infected with influenza A virus (A/duck/Minnesota/1525/1981 (H5N1)) at 300 mg/kg/day, po twice daily for 5 days administered 1 hr after infection relative to carboxymethyl cellulose; assay type: functional, organism-based
[16] = test system: Mus musculus; assay: Effect on survival of BALB/c mouse infected with influenza A virus (A/duck/Minnesota/1525/1981 (H5N1)) at 300 mg/kg/day, po qid for 5 days administered 24 hrs after infection relative to carboxymethyl cellulose; assay type: functional, organism-based
[17] = test system: Mus musculus; assay: Effect on survival of BALB/c mouse infected with influenza A virus (A/duck/Minnesota/1525/1981 (H5N1)) at 300 mg/kg/day, po qid for 5 days administered 36 hrs after infection relative to carboxymethyl cellulose; assay type: functional, organism-based
[18] = test system: Mus musculus; assay: Effect on survival of BALB/c mouse infected with influenza A virus (A/duck/Minnesota/1525/1981 (H5N1)) at 300 mg/kg/day, po qid for 5 days administered 60 hrs after infection relative to carboxymethyl cellulose; assay type: functional, organism-based
[19] = test system: Mus musculus; assay: Lowering of arterial oxygen saturation decline in BALB/c mouse infected with influenza A virus (A/duck/Minnesota/1525/1981 (H5N1)) at 300 mg/kg/day, po qid for 5 days administered 36 hrs after infection measured on day 11 relative to carboxymethyl cellulose; assay type: functional
[20] = test system: Mus musculus; assay: Lowering of arterial oxygen saturation decline in BALB/c mouse infected with influenza A virus (A/duck/Minnesota/1525/1981 (H5N1)) at 300 mg/kg/day, po qid for 5 days administered 48 hrs after infection measured on day 11 relative to carboxymethyl cellulose; assay type: functional
[21] = test system: Mus musculus; assay: Lowering of arterial oxygen saturation decline in BALB/c mouse infected with influenza A virus (A/duck/Minnesota/1525/1981 (H5N1)) at 300 mg/kg/day, po qid for 5 days administered 84 hrs after infection measured on day 11 relative to carboxymethyl cellulose; assay type: functional
[22] = test system: Mus musculus; assay: Lowering of arterial oxygen saturation decline in BALB/c mouse infected with influenza A virus (A/duck/Minnesota/1525/1981 (H5N1)) at 300 mg/kg/day, po qid for 5 days administered 96 hrs after infection measured on day 11 relative to carboxymethyl cellulose; assay type: functional
[23] = test system: Mus musculus; assay: Lowering of arterial oxygen saturation decline in BALB/c mouse infected with influenza A virus (A/duck/Minnesota/1525/1981 (H5N1)) at 300 mg/kg/day, po qid for 5 days administered 120 hrs after infection measured on day 11 relative to carboxymethyl cellulose; assay type: functional
[24] = test system: Mus musculus; assay: Effect on survival of BALB/c mouse infected with influenza A virus (A/duck/Minnesota/1525/1981 (H5N1)) at 100 mg/kg/day, po twice daily for 5 days administered 1 hr after infection relative to carboxymethyl cellulose; assay type: functional, organism-based
[25] = test system: Mus musculus; assay: Lowering of Arterial oxygen saturation decline in BALB/c mouse infected with influenza A virus (A/duck/Minnesota/1525/1981 (H5N1)) at 30 mg/kg/day, po twice daily for 5 days administered 1 hr after infection measured on day 11 relative to carboxymethyl cellulose; assay type: functional; procedure, shortened: as §1
[26] = test system: Mus musculus; assay: Lowering of Arterial oxygen saturation decline in BALB/c mouse infected with influenza A virus (A/duck/Minnesota/1525/1981 (H5N1)) at 3 mg/kg/day, po twice daily for 5 days administered 1 hr after infection measured on day 11 relative to carboxymethyl cellulose; assay type: functional; procedure, shortened: as §1

NC(=O)c1nc(F)cnc1O [FAVIPIRAVIR]
EC90 [1]: 2600 nM | Activity [2]: Active | Activity [3]: Active | Activity [4]: inactive | Activity [5]: 80.8% | Activity [6]: 81.4% | Activity [7]: 77% | Activity [8]: Active | Activity [9]: Active | Activity [10]: 140 mg | Activity [11]: 88.6% | Activity [12]: 84.8% | Activity [13]: Active | Activity [14]: Active | Activity [15]: Active | Activity [16]: Active | Activity [17]: Active | Activity [18]: Active | Activity [19]: 84.6% | Activity [20]: 87.1% | Activity [21]: 81.7% | Activity [22]: 81.2% | Activity [23]: 76% | Activity [24]: Active | Activity [25]: 79.8% | Activity [26]: 75%
